According to ChEMBL document CHEMBL1126988, “Quinolone antibacterials containing the new 7-[3-(1-aminoethyl)-1- pyrrolidinyl] side chain: the effects of the 1-aminoethyl moiety and its stereochemical configurations on potency and in vivo efficacy” (J Med Chem, 1993):
In brackets after ≈: the same amount, converted by molar mass.

Experiments:
[1] = test system: Escherichia coli; assay: Antibacterial activity in vitro against Escherichia coli Vogel; type: functional; conditions: Escherichia coli; read-out: MIC
Outline: (§1)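 Standard microtitration broth assay against a panel of 10 Gram-positive and Gram-negative organisms. MIC read in µg/mL and averaged over multiple experiments.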

[2] = test system: Escherichia coli; assay: Antibacterial activity against Escherichia coli Vogel after oral administration in mouse; type: functional; conditions: Escherichia coli, po; read-out: PD50
[3] = test system: Escherichia coli; assay: Antibacterial activity against Escherichia coli Vogel after subcutaneous administration in mouse; type: functional; conditions: Escherichia coli, sc; read-out: PD50
[4] = test system: Enterobacter cloacae; assay: Minimum inhibitory concentration in vitro against Enterobacter cloacae MA 2646; type: functional; conditions: Enterobacter cloacae; read-out: MIC
[5] = test system: Enterococcus faecalis; assay: Minimum inhibitory concentration was evaluated in vitro against Enterococcus faecalis MGH-2; type: functional; conditions: Enterococcus faecalis; read-out: MIC; outline: as §1
[6] = test system: Klebsiella pneumoniae; assay: Minimum inhibitory concentration was evaluated in vitro against Klebsiella pneumoniae MGH2; type: functional; conditions: Klebsiella pneumoniae; read-out: MIC; outline: as §1
[7] = species on record: Mus musculus; assay: Compounds were evaluated for phototoxicity no-effect dose in mouse; type: functional
Outline: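 Depilated female CD-1 mice, five per dose plus controls. Animals are dosed orally and then exposed daily to UV-A (320–400 nm) for 3 h, for up to 4 days or until a definite positive response. Redness or erythema relative to controls, read 24 h after irradiation, counts as positive. Reported as the highest dose with no effect (mg/kg).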

[8] = test system: Providencia rettgeri; assay: Minimum inhibitory concentration was evaluated in vitro against Providencia rettgeri M1771; type: functional; conditions: Providencia rettgeri; read-out: MIC; outline: as §1
[9] = test system: Pseudomonas aeruginosa; assay: Minimum inhibitory concentration was evaluated in vitro against Pseudomonas aeruginosa UI-18; type: functional; conditions: Pseudomonas aeruginosa; read-out: MIC; outline: as §1
[10] = test system: Staphylococcus aureus; assay: Minimum inhibitory concentration was evaluated in vitro against Staphylococcus aureus H 228; type: functional; conditions: Staphylococcus aureus; read-out: MIC; outline: as §1
[11] = test system: Staphylococcus aureus; assay: Minimum inhibitory concentration was evaluated in vitro against Staphylococcus aureus UC 76; type: functional; conditions: Staphylococcus aureus; read-out: MIC; outline: as §1
[12] = test system: Streptococcus pneumoniae; assay: Minimum inhibitory concentration was evaluated in vitro against Streptococcus pneumoniae SV-1; type: functional; conditions: Streptococcus pneumoniae; read-out: MIC; outline: as §1
[13] = test system: Streptococcus pyogenes; assay: Antibacterial activity measured as mouse protection against Streptococcus pyogenes C 203 after subcutaneous administration; type: functional; conditions: Streptococcus pyogenes, C 203, sc; read-out: PD50
[14] = Clonogenic cytotoxicity against hamster V-79 cells; type: functional, Cricetulus griseus, V79
Outline: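 Chinese hamster V-79 cells grown overnight, then drug-treated for 3 h at 37 °C. Medium is replaced with fresh medium and cells are incubated 5 days to allow colony formation. IC50 (µg/mL) is the concentration inhibiting colony formation by 50% relative to control.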

[15] = test system: Streptococcus pyogenes; assay: Compounds were evaluated in vivo for antibacterial activity for mouse protection against Streptococcus pyogenes C 203 after oral administration; type: functional; conditions: Streptococcus pyogenes, C 203, po; read-out: PD50
[16] = test system: Streptococcus pyogenes; assay: Minimum inhibitory concentration was evaluated in vitro against Streptococcus pyogenes C 203; type: functional; conditions: Streptococcus pyogenes; read-out: MIC; outline: as §1
[17] = target: DNA gyrase (Escherichia coli, UniProt P0AES4+P0AES6); assay: Inhibition against DNA gyrase; type: protein-complex assay

| Compound | MIC [1] | ED50 [2] | ED50 [3] | MIC [4] | MIC [5] | MIC [6] | Dose [7] | MIC [8] | MIC [9] | MIC [10] | MIC [11] | MIC [12] | ED50 [13] | Cytotoxicity [14] | ED50 [15] | MIC [16] | IC50 [17] |
| --- | --- | --- | --- | --- | --- | --- | --- | --- | --- | --- | --- | --- | --- | --- | --- | --- | --- |
| NC1CCN(c2nc3c(cc2F)c(=O)c(C(=O)O)cn3-c2ccc(F)cc2F)C1 (stereo not given) [TOSUFLOXACIN] | 0.025 µg/mL (≈ 0.0618 µM) | 0.5 mg/kg | 0.2 mg/kg | 0.025 µg/mL (≈ 0.0618 µM) | 0.1 µg/mL (≈ 0.247 µM) | 0.1 µg/mL (≈ 0.247 µM) | >100 mg/kg | 0.1 µg/mL (≈ 0.247 µM) | 0.4 µg/mL (≈ 0.989 µM) | 0.05 µg/mL (≈ 0.124 µM) | 0.013 µg/mL (≈ 0.0322 µM) | 0.05 µg/mL (≈ 0.124 µM) | 3 mg/kg | 120 µg/mL | 5 mg/kg | 0.05 µg/mL (≈ 0.124 µM) | – |
| C[C@@H](N)[C@@H]1CCN(c2nc3c(cc2F)c(=O)c(C(=O)O)cn3C2CC2)C1 | 0.05 µg/mL (≈ 0.139 µM) | – | – | 0.05 µg/mL (≈ 0.139 µM) | 0.05 µg/mL (≈ 0.139 µM) | 0.1 µg/mL (≈ 0.277 µM) | – | 0.4 µg/mL (≈ 1.11 µM) | 0.8 µg/mL (≈ 2.22 µM) | 0.05 µg/mL (≈ 0.139 µM) | 0.006 µg/mL (≈ 0.0166 µM) | 0.006 µg/mL (≈ 0.0166 µM) | 2 mg/kg | – | 14 mg/kg | 0.013 µg/mL (≈ 0.0361 µM) | 2080 nM |
| COc1c(N2CC[C@H]([C@@H](C)N)C2)c(F)cc2c(=O)c(C(=O)O)cn(C3CC3)c12 (racemic) | 0.025 µg/mL (≈ 0.0642 µM) | 4 mg/kg | 1 mg/kg | 0.05 µg/mL (≈ 0.128 µM) | 0.006 µg/mL (≈ 0.0154 µM) | 0.05 µg/mL (≈ 0.128 µM) | >100 mg/kg | 0.05 µg/mL (≈ 0.128 µM) | 0.4 µg/mL (≈ 1.03 µM) | 0.006 µg/mL (≈ 0.0154 µM) | 0.003 µg/mL (≈ 0.0077 µM) | 0.003 µg/mL (≈ 0.0077 µM) | 0.3 mg/kg | <7.8 µg/mL | 1 mg/kg | 0.003 µg/mL (≈ 0.0077 µM) | – |
| C[C@H](N)[C@H]1CCN(c2nc3c(cc2F)c(=O)c(C(=O)O)cn3C2CC2)C1 | 0.05 µg/mL (≈ 0.139 µM) | – | – | 0.05 µg/mL (≈ 0.139 µM) | 0.1 µg/mL (≈ 0.277 µM) | 0.2 µg/mL (≈ 0.555 µM) | – | 0.4 µg/mL (≈ 1.11 µM) | 1.6 µg/mL (≈ 4.44 µM) | 0.2 µg/mL (≈ 0.555 µM) | 0.025 µg/mL (≈ 0.0694 µM) | 0.05 µg/mL (≈ 0.139 µM) | 10 mg/kg | – | 28 mg/kg | 0.05 µg/mL (≈ 0.139 µM) | 6940 nM |
| C[C@@H](N)[C@@H]1CCN(c2cc3c(cc2F)c(=O)c(C(=O)O)cn3C2CC2)C1 | 0.1 µg/mL (≈ 0.278 µM) | – | – | 0.2 µg/mL (≈ 0.556 µM) | 0.1 µg/mL (≈ 0.278 µM) | 0.4 µg/mL (≈ 1.11 µM) | – | 0.8 µg/mL (≈ 2.23 µM) | 1.6 µg/mL (≈ 4.45 µM) | 0.2 µg/mL (≈ 0.556 µM) | 0.05 µg/mL (≈ 0.139 µM) | 0.025 µg/mL (≈ 0.0696 µM) | 2 mg/kg | – | > 100 mg/kg | 0.025 µg/mL (≈ 0.0696 µM) | 2090 nM |
| CCNC[C@@H]1CCN(c2c(F)cc3c(=O)c(C(=O)O)cn(CC)c3c2F)C1 | 0.1 µg/mL (≈ 0.264 µM) | 10 mg/kg | 3 mg/kg | 0.2 µg/mL (≈ 0.527 µM) | 0.1 µg/mL (≈ 0.264 µM) | 0.1 µg/mL (≈ 0.264 µM) | 1.5 mg/kg | 0.2 µg/mL (≈ 0.527 µM) | 1.6 µg/mL (≈ 4.22 µM) | 0.05 µg/mL (≈ 0.132 µM) | 0.05 µg/mL (≈ 0.132 µM) | 0.1 µg/mL (≈ 0.264 µM) | 4 mg/kg | 190 µg/mL | 10 mg/kg | 0.1 µg/mL (≈ 0.264 µM) | – |
| C[C@@H](N)[C@H]1CCN(c2c(F)c(N)c3c(=O)c(C(=O)O)cn(C4CC4)c3c2F)C1 (racemic) | 0.013 µg/mL (≈ 0.0331 µM) | 2 mg/kg | 0.3 mg/kg | 0.013 µg/mL (≈ 0.0331 µM) | 0.003 µg/mL (≈ 0.00765 µM) | 0.013 µg/mL (≈ 0.0331 µM) | <30 mg/kg | 0.025 µg/mL (≈ 0.0637 µM) | 0.4 µg/mL (≈ 1.02 µM) | 0.003 µg/mL (≈ 0.00765 µM) | 0.003 µg/mL (≈ 0.00765 µM) | 0.003 µg/mL (≈ 0.00765 µM) | 0.1 mg/kg | <7.8 µg/mL | 0.6 mg/kg | 0.003 µg/mL (≈ 0.00765 µM) | – |
| CNC(C)C1CCN(c2nc3c(cc2F)c(=O)c(C(=O)O)cn3-c2ccc(F)cc2F)C1 (racemic) | 0.4 µg/mL (≈ 0.896 µM) | 6 mg/kg | 2 mg/kg | 0.8 µg/mL (≈ 1.79 µM) | 0.2 µg/mL (≈ 0.448 µM) | 0.8 µg/mL (≈ 1.79 µM) | >100 mg/kg | 1.6 µg/mL (≈ 3.58 µM) | 3.1 µg/mL (≈ 6.94 µM) | 0.1 µg/mL (≈ 0.224 µM) | 0.025 µg/mL (≈ 0.056 µM) | 0.025 µg/mL (≈ 0.056 µM) | 1 mg/kg | 310 µg/mL | 4 mg/kg | 0.05 µg/mL (≈ 0.112 µM) | – |
| CCN[C@H](C)[C@H]1CCN(c2c(F)cc3c(=O)c(C(=O)O)cn(C4CC4)c3c2OC)C1 (racemic) | 0.1 µg/mL (≈ 0.24 µM) | 5 mg/kg | 2 mg/kg | 0.1 µg/mL (≈ 0.24 µM) | 0.025 µg/mL (≈ 0.0599 µM) | 0.2 µg/mL (≈ 0.479 µM) | >100 mg/kg | 0.4 µg/mL (≈ 0.958 µM) | 3.1 µg/mL (≈ 7.43 µM) | 0.013 µg/mL (≈ 0.0311 µM) | 0.003 µg/mL (≈ 0.00719 µM) | 0.006 µg/mL (≈ 0.0144 µM) | 0.2 mg/kg | 110 µg/mL | 0.5 mg/kg | 0.006 µg/mL (≈ 0.0144 µM) | – |
